{
  "source": "ChEMBL document CHEMBL1123803",
  "about": "“Synthesis and biological activities of pseudopeptide analogues of the C-terminal heptapeptide of cholecystokinin. On the importance of the peptide bonds” (J Med Chem, 1987)",
  "organism": "Rattus norvegicus",
  "test": "Activity on Amylase release from rat pancreatic acini was determined",
  "assay_type": "functional",
  "outline": "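Dispersed rat pancreatic acini (about 1 mg protein/mL) in Hepes pH 7.4 standard incubation solution with 1% BSA, 1 mM calcium, 5 mM theophylline, gassed 95% O2/5% CO2; incubated 30 min at 37 °C across a concentration range. Amylase measured with Phadebas reagent; release = with minus without secretagogue, as percent of maximal CCK-8 stimulation. Duplicates, means of at least three experiments.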",
  "data": [
    {"smiles": "CCCC[C@H](NC(=O)[C@H](Cc1ccc(OS(=O)(=O)O)cc1)NC(=O)[C@H](CC(=O)O)NC(=O)OC(C)(C)C)C(=O)NCC(=O)N[C@@H](Cc1c[nH]c2ccccc12)C(=O)N[C@@H](CCCC)C(=O)N[C@@H](CC(=O)O)C(=O)N[C@@H](Cc1ccccc1)C(N)=O", "values": [
      {"measurement": "conc. for maximal amylase release", "value": 300, "unit": "pM"}
    ]}
  ]
}
